Reference: ChEMBL document CHEMBL3621143, “Discovery of BMS-641988, a Novel Androgen Receptor Antagonist for the Treatment of Prostate Cancer” (ACS Med Chem Lett, 2015)
Active and inactive are the calls of the source. The rule behind the calls is not given here.

How the values were obtained:
[1] = tested on: Rattus norvegicus; experiment: In vivo antagonist activity at androgen receptor in immature Sprague-Dawley rat prostate weight model assessed as testosterone propionate-induced weight of seminal vesicles over full body weight at 10 mg/kg, po qd administered for 4 days; assay type: functional; parameters: scale not given: the % may be the effect or the level left
In short: (§1)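 Immature rat prostate weight PK/PD model. Oral dosing once daily at 1 or 10 mg/kg for 4 days. Seminal vesicle weight expressed as % of full body weight, n=3, scaled so testosterone-treated control = 100% and sham = 10%.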

[2] = tested on: CWR22; experiment: Antitumor activity against human CWR22 cells in Balb/c athymic (nu/nu) mouse CWR22-BMSLD1 prostate cancer xenograft model assessed as tumor growth inhibition at 150 mg/kg, po qd administered for 35 days measured from day 10 to 35 during compound dosing; assay type: functional, organism-based
In short: (§2)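 CWR22-BMSLD1 human prostate cancer xenograft. Oral once-daily dosing at 90 mg/kg for 45 days, or at 150 mg/kg for 35 days, with a vehicle group. Median tumor volume (mm3) tracked against days post implant.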

[3] = tested on: Rattus norvegicus; experiment: In vivo antagonist activity at androgen receptor in immature Sprague-Dawley rat prostate weight model assessed as testosterone propionate-induced weight of seminal vesicles over full body weight at 1 mg/kg, po qd administered for 4 days; assay type: functional; parameters: scale not given: the % may be the effect or the level left; in short: as §1
[4] = Plasma concentration in immature Sprague-Dawley rat prostate weight model at 1 mg/kg, po qd administered for 4 days measured 2 hrs post last dose on day 4; assay type: ADME, organism-based
In short: (§3)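 Immature rat prostate weight model, oral dosing once daily at 1 or 10 mg/kg for 4 days. Plasma drug concentration (µM) measured 2 hours post-dose on day 4, n=3.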

[5] = tested on: CWR22; experiment: Antitumor activity against human CWR22 cells in Balb/c athymic (nu/nu) mouse CWR22-BMSLD1 prostate cancer xenograft model assessed as tumor growth inhibition at 150 mg/kg, po qd measured for 10 days during compound dosing; assay type: functional, organism-based; in short: as §2
[6] = Plasma concentration in immature Sprague-Dawley rat prostate weight model at 10 mg/kg, po qd administered for 4 days measured 2 hrs post last dose on day 4; assay type: ADME, organism-based; in short: as §3
[7] = molecular target: T1, Androgen receptor (Homo sapiens, UniProt P10275); experiment: Displacement of [3H]-DHT from androgen receptor in human MDA-MB-453 cells after 90 mins by TopCount analysis; assay type: cell-based
T1 sequence (P10275 whole entry): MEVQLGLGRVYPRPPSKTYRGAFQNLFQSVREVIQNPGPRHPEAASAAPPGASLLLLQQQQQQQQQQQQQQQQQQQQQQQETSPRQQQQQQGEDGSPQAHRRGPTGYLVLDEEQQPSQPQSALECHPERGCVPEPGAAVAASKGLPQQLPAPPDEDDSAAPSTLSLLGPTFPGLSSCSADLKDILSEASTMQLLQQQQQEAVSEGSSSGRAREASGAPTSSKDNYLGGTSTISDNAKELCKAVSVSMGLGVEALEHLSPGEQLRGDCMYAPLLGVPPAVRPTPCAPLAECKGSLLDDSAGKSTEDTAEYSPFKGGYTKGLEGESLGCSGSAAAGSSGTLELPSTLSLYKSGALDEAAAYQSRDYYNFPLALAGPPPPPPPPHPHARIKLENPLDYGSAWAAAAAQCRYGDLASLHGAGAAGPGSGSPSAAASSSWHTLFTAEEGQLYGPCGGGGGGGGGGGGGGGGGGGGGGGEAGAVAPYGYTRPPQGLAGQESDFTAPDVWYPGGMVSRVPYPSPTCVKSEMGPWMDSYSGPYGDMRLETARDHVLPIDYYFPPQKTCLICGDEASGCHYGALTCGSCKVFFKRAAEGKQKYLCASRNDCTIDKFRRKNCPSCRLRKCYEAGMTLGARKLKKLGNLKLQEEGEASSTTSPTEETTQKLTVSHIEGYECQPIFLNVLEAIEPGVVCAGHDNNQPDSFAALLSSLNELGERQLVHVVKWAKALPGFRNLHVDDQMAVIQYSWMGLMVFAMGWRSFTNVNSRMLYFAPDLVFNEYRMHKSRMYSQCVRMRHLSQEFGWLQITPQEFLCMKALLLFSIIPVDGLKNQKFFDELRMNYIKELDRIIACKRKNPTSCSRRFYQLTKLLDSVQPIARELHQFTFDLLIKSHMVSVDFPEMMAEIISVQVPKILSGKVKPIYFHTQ

[8] = molecular target: T1, Androgen receptor; experiment: Antagonist activity at androgen receptor in human MDA-MB-453 cells assessed as inhibition of DHT-induced PSA expression by alkaline phosphatase reporter gene assay; assay type: cell-based
[9] = Protein binding in mouse serum; assay type: ADME, cell-free; details: read-out: PB

Structure (SMILES) | Activity [1] [%] | TGI [2] | Activity [3] [%] | concentration at 2 h [4] [nM] | TGI [5] | concentration at 2 h [6] [nM] | Ki [7] [nM] | IC50 [8] [nM] | fraction unbound [9]
CC(O)(CS(=O)(=O)c1ccc(F)cc1)C(=O)Nc1ccc(C#N)c(C(F)(F)F)c1 (stereo not drawn) [BICALUTAMIDE] | 41 | inactive | 69 | 2300 | Active | 9500 |  |  | 
C[C@]12O[C@@](C)(C[C@H]1NS(=O)(=O)c1ccccc1F)[C@H]1C(=O)N(c3ccc(C#N)c(C(F)(F)F)c3)C(=O)[C@H]12 | 24 |  | 56 | 160 |  | 1900 | 1 | 10 | 
CC12C[C@H](O)[C@](C)(O1)[C@@H]1C(=O)N(c3ccc(C#N)c(I)c3)C(=O)[C@@H]12 (single isomer, unassigned) |  |  |  |  |  |  | 8 | 10 | 
CC(C)NC(=O)N[C@@H]1C[C@]2(C)O[C@]1(C)[C@@H]1C(=O)N(c3ccc(C#N)c(C(F)(F)F)c3)C(=O)[C@@H]12 | 56 |  | 115 | 8300 |  | 60000 | 31 | 60 | < 0.01
C[C@]12O[C@@](C)(C[C@H]1NS(=O)(=O)c1ccccc1)[C@H]1C(=O)N(c3ccc(C#N)c(C(F)(F)F)c3)C(=O)[C@H]12 | 31 |  | 63 | 230 |  | 2400 | 10 | 1 | 
C[C@]12O[C@@](C)(C[C@H]1NS(C)(=O)=O)[C@H]1C(=O)N(c3ccc(C#N)c(C(F)(F)F)c3)C(=O)[C@H]12 | 26 |  | 64 | 290 |  | 4000 | 12 | 20 | 
C[C@]12O[C@@](C)(C[C@H]1N)[C@H]1C(=O)N(c3ccc(C#N)c(C(F)(F)F)c3)C(=O)[C@H]12 | 89 |  | 89 | 80 |  | 480 | 31 | 60 | 
CN(C(=O)[C@@H]1C[C@]2(C)O[C@]1(C)[C@@H]1C(=O)N(c3ccc(C#N)c(C(F)(F)F)c3)C(=O)[C@@H]12)c1ccccc1 | 43 |  | 88 | 1800 |  | 12000 | 50 | 34 | 
C[C@]12O[C@@](C)(C[C@H]1NS(=O)(=O)c1cccnc1)[C@H]1C(=O)N(c3ccc(C#N)c(C(F)(F)F)c3)C(=O)[C@H]12 | 23 |  | 44 | 50 |  | 520 | 2 | 7 | 
CC(C)OC(=O)[C@@H]1C[C@]2(C)O[C@]1(C)[C@@H]1C(=O)N(c3ccc(C#N)c(C(F)(F)F)c3)C(=O)[C@@H]12 |  |  |  |  |  |  | 23 | 22 | 
CNS(=O)(=O)N[C@@H]1C[C@]2(C)O[C@]1(C)[C@@H]1C(=O)N(c3ccc(C#N)c(C(F)(F)F)c3)C(=O)[C@@H]12 | 36 |  | 89 | 10 |  | 230 | 50 | 34 | 
CCC(=O)N[C@@H]1C[C@]2(C)O[C@]1(C)[C@@H]1C(=O)N(c3ccc(C#N)c(C(F)(F)F)c3)C(=O)[C@@H]12 | 34 |  | 87 | 24000 |  | 190000 | 3 | 23 | < 0.01
C[C@]12O[C@@](C)(C[C@H]1C(=O)O)[C@H]1C(=O)N(c3ccc(C#N)c(C(F)(F)F)c3)C(=O)[C@H]12 |  |  |  |  |  |  | 1600 | > 5000 | 
